{
  "source": "ChEMBL document CHEMBL1157882",
  "about": "“Novel 2-[(benzylamino)methyl]pyrrolidine-3,4-diol derivatives as alpha-mannosidase inhibitors and with antitumor activities against hematological and solid malignancies” (Bioorg Med Chem, 2010)",
  "key": {"A549": {"tested_on": "A549", "assay": "Cytotoxicity against human A549 cells after 72 hrs by colorimetric assay in presence of pan-caspase inhibitor zVAD-fmk", "assay_type": "functional, cell-based"}, "Jurkat": {"tested_on": "Jurkat", "assay": "Cytotoxicity in human Jurkat cells overexpressing Bcl2 assessed as cell death at 50 uM after 72 hrs by propidium iodide-staining based flow cytometry", "assay_type": "functional", "procedure,_shortened": "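Jurkat T cells stably overexpressing Bcl-2, plus vector controls, in RPMI-1640 with 10% FBS. Seeded at 4×10⁴ per well and treated for 72 h with 40 µM etoposide, 2 µM doxorubicin or 50 µM compound. Dead cells counted by propidium iodide staining and flow cytometry; means of triplicates with SD.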"}, "[1]": {"assay": "Cytotoxicity in human multiple myeloma cells assessed as viable cells at 50 uM after 24 hrs by annexin V/propidium iodide staining based flow cytometry (reference value: 48.2%)", "assay_type": "functional", "details": "Multiple myeloma cell, read-out: Activity"}, "[2]": {"biological_target": "T1, Beta-galactosidase (Aspergillus oryzae) (UniProt Q2U7N3)", "T1 sequence (whole entry)": "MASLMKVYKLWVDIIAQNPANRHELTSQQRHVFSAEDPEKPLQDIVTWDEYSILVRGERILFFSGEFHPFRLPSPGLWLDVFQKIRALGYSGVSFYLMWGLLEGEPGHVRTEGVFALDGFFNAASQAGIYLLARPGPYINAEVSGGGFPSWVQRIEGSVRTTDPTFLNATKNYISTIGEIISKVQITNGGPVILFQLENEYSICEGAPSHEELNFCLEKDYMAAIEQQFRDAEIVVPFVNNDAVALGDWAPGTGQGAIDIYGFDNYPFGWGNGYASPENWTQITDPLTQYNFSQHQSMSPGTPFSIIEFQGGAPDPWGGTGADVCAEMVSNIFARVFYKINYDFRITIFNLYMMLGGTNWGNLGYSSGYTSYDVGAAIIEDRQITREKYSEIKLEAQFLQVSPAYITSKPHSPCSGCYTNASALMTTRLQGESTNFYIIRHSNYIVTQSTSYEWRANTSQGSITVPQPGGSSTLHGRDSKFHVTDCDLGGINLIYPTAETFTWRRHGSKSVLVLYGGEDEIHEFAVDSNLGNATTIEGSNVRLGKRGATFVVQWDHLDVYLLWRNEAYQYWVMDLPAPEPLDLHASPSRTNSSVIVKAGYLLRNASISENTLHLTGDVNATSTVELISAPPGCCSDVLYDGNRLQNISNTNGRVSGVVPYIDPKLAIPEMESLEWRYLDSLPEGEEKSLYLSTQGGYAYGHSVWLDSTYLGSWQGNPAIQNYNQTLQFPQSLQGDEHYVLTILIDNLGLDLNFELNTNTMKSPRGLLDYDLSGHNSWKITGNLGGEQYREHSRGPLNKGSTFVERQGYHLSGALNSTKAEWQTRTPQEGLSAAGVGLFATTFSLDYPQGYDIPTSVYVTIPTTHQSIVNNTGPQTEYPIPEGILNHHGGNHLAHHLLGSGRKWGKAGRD", "assay": "Inhibition of beta-galactosidase from Aspergillus oryzae at 1 mM at pH 4", "procedure,_shortened": "(§1)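 Glycosidase panel of commercial enzymes assayed at each enzyme's optimal pH with compound at 1 mM; percentage inhibition of enzyme activity calculated.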"}, "[3]": {"biological_target": "T2, Tissue alpha-L-fucosidase (Bos taurus) (UniProt Q2KIM0)", "T2 sequence (whole entry)": "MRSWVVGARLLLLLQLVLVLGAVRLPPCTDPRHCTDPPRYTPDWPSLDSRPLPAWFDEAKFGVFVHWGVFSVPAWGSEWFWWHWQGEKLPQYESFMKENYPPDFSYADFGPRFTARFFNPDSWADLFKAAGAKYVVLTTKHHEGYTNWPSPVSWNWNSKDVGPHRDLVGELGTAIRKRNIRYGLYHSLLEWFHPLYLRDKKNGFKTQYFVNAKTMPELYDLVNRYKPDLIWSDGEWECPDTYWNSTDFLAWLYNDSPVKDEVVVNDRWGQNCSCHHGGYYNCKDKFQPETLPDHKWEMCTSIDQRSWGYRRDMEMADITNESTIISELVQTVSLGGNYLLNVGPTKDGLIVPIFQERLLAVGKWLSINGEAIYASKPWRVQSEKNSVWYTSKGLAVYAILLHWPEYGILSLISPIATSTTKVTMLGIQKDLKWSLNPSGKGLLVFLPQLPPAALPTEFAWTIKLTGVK", "assay": "Inhibition of alpha-L-fucosidase from bovine kidney at 1 mM at pH 6", "procedure,_shortened": "as §1"}},
  "note": "The source made the active and inactive calls. The calls are words filed in the database; no cut-off is given here.",
  "data": [
    {"smiles": "OC[C@H](NC[C@H]1NC[C@H](O)[C@@H]1O)c1ccc(-c2ccc(C(F)(F)F)cc2)cc1", "values": [
      {"measurement": "Activity", "setting": "A549", "value": "Active"},
      {"measurement": "Activity", "setting": "Jurkat", "value": "Active"},
      {"measurement": "viability at 50 µM", "setting": "[1]", "value": 42.8, "unit": "%"},
      {"measurement": "inhibition", "setting": "[2]", "value": "< 10", "unit": "%"},
      {"measurement": "inhibition", "setting": "[3]", "value": "< 10", "unit": "%"}
    ]}
  ]
}
